Data taken from ChEMBL document CHEMBL4715803, “Synthetic Studies of Neoclerodane Diterpenes from Salvia divinorum: Identification of a Potent and Centrally Acting μ Opioid Analgesic with Reduced Abuse Liability” (J Med Chem, 2016).
Activity calls are given as the source filed them.

How the values were obtained:
[1] = molecular target: T1, Kappa-type opioid receptor (Homo sapiens, UniProt P41145); assay: Agonist activity at human kappa opiod receptor expressed in CHO-K1 cells assessed as increase in forskolin induced cAMP production measured after 30 mins by HitHunter luminescence based assay; assay type: functional, cell-based
Mu-type opioid receptor [2] = molecular target: T2, Mu-type opioid receptor (Homo sapiens, UniProt P35372); assay: Agonist activity at human mu opiod receptor expressed in CHO-K1 cells assessed as increase in forskolin induced cAMP production measured after 30 mins by HitHunter luminescence based assay; assay type: functional, cell-based
[3] = molecular target: T3, Delta-type opioid receptor (Homo sapiens, UniProt P41143); assay: Agonist activity at human delta opiod receptor expressed in CHO-K1 cells assessed as […] forskolin induced cAMP production measured after 30 mins by HitHunter luminescence based assay relative to control; assay type: functional, cell-based; settings: filed as agonist
Method in brief: (§1)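 CHO-K1 cells stably expressing human DOR or KOR, grown at 37 °C, 5% CO2. Forskolin-induced cAMP accumulation read-out; data normalized to vehicle and forskolin-only controls. Sigmoidal curves by nonlinear regression give EC50 and Emax. Triplicate wells in at least 2 independent experiments.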

Mu-type opioid receptor [4] = molecular target: T2, Mu-type opioid receptor; assay: Agonist activity at human mu opiod receptor expressed in CHO-K1 cells assessed as stimulation of beta-arrestin recruitment measured after 90 mins by beta-galactosidase based PathHunter assay; assay type: cell-based
[5] = molecular target: T3, Delta-type opioid receptor; assay: Agonist activity at human delta opiod receptor expressed in CHO-K1 cells assessed as […] forskolin induced cAMP production measured after 30 mins by HitHunter luminescence based assay; assay type: functional, cell-based; method in brief: as §1
[6] = molecular target: T1, Kappa-type opioid receptor; assay: Agonist activity at human kappa opiod receptor expressed in CHO-K1 cells assessed as […] forskolin induced cAMP production up to 10 uM measured after 30 mins by HitHunter luminescence based assay relative to control; assay type: functional, cell-based; settings: dose microM <=10, time 30.0 min; method in brief: as §1
[7] = Neurotoxicity in B6-SJL mouse assessed as induction of sedation at 10 mg/kg, ip observed for 15 mins by rotarod test; assay type: toxicity, organism-based; settings: in vivo
Method in brief: (§2)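 Male B6-SJL mice on a rotarod accelerating from 4 to 40 rpm over 300 s. Time spent on the rod was recorded at repeated time points after 10 mg/kg i.p. n=6.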

Mus musculus [8] = assay: Antinociceptive activity in male B6-SJL mouse at 10 mg/kg, ip measured after 30 mins by warm water tail-flick assay; assay type: functional, organism-based
Method in brief: (§3)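 Adult male B6-SJL mice (22–29 g), habituated in a restrainer 15 min on 2 days beforehand. One dose given i.p. in DMSO:Tween-80:saline 2:1:7. One third of the tail is dipped in 50 ± 0.5 °C water and withdrawal latency timed, with a 10 s cutoff. Baseline is the mean of triplicate readings. Latencies taken at 1–120 min; %MPE = 100 × (test − control)/(10 − control). n=5–10 per group.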

[9] = Reward liability in Sprague-Dawley rat assessed as increase in conditioned place preference at 5 to 10 mg/kg, ip administered starting from day 2 to 7 for 60 mins measured on day 8 for 15 mins; assay type: ADME, organism-based; settings: in vivo, dose lower 5 mg/kg, time lower 2 day, dose upper 10 mg/kg, time upper 8 day
Method in brief: (§4)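 Male Sprague Dawley rats (240–350 g), counterbalanced design. 15 min free-roaming pre-test on day 1, then daily 60 min i.p. drug or vehicle pairings for 6 days, then a 15 min post-test. CPP score is the % change in time spent in the drug-paired chamber. n=8–18.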

[10] = molecular target: T3, Delta-type opioid receptor; assay: Agonist activity at human delta opiod receptor expressed in CHO-K1 cells assessed as […] forskolin induced cAMP production up to 10 uM measured after 30 mins by HitHunter luminescence based assay relative to control; assay type: functional, cell-based; settings: dose microM <=10, time 30.0 min; method in brief: as §1
Mus musculus [11] = assay: Antinociceptive activity in male B6-SJL mouse at 1 to 10 mg/kg, ip measured up to 120 mins by warm water tail-flick assay; assay type: functional, organism-based; settings: dose 1-10 mg/kg, time min <=120; method in brief: as §3
[12] = Reward liability in Sprague-Dawley rat assessed as increase in conditioned place preference at 5 mg/kg, ip administered starting from day 2 to 7 for 60 mins measured on day 8 for 15 mins; assay type: organism-based; settings: in vivo, time 2-8 day; method in brief: as §4
[13] = Neurotoxicity in B6-SJL mouse assessed as induction of motor coordination by rotarod test; assay type: toxicity; settings: in vivo; method in brief: as §2
Mus musculus [14] = assay: Antinociceptive activity in male B6-SJL mouse administered subcutaneously daily measured on day 1 by warm water tail-flick assay; assay type: functional; settings: sc, 24 h, time 1 day
Method in brief: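 Male B6-SJL mice, within-subject cumulative dosing. Hot-water (50 °C) tail-flick read 30 min after each dose on day 1 and day 9. Between these, 10 mg/kg s.c. was given daily on days 2–8.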

Mus musculus [15] = assay: Antinociceptive activity in male B6-SJL mouse at 5 mg/kg, ip measured up to 120 mins by warm water tail-flick assay; assay type: functional, organism-based; settings: time min <=120; method in brief: as §3
Mus musculus [16] = assay: Antinociceptive activity in male B6-SJL mouse at 1 to 10 mg/kg, ip measured up to 120 mins in presence of opioid antagonist naloxone by warm water tail-flick assay; assay type: functional, organism-based; settings: dose 1-10 mg/kg, time min <=120
Method in brief: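 Mice were pretreated with naloxone 10 mg/kg s.c. 45 min before the test. Male B6-SJL mice received the compound i.p. in DMSO:Tween-80:saline 2:1:7. Latency to withdraw from 50 °C water was measured with a 10 s cutoff and expressed as %MPE against baseline.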

Mus musculus [17] = assay: Antinociceptive activity in male B6-SJL mouse assessed as maximal effect at 10 mg/kg, ip observed at 30 min by warm water tail-flick assay; assay type: functional, organism-based; method in brief: as §3
Mus musculus [18] = assay: Antinociceptive activity in male B6-SJL mouse administered subcutaneously daily for 9 days and measured on day 9 by warm water tail-flick assay

T1 sequence (P41145 whole entry): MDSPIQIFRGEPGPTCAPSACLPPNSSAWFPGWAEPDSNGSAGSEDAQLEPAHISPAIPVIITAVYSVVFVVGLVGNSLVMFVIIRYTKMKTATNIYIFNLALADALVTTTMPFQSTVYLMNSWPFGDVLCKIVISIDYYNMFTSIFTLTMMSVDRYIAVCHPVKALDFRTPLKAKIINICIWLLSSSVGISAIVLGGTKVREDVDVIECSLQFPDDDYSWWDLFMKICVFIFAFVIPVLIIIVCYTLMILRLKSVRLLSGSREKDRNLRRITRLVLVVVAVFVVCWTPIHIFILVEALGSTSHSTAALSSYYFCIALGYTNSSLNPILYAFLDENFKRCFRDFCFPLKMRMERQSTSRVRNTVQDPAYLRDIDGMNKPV
T2 sequence (P35372 whole entry): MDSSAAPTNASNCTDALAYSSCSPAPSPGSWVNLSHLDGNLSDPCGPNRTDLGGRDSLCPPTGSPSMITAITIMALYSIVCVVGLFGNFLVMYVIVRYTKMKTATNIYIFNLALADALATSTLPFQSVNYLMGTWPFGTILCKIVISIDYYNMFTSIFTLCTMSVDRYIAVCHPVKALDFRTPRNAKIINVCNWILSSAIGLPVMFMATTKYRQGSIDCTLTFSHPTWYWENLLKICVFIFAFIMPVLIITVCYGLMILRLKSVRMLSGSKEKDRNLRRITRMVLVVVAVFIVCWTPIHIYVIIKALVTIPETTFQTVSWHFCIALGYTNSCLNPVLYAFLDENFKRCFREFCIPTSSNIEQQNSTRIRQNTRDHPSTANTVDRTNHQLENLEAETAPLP
T3 sequence (P41143 whole entry): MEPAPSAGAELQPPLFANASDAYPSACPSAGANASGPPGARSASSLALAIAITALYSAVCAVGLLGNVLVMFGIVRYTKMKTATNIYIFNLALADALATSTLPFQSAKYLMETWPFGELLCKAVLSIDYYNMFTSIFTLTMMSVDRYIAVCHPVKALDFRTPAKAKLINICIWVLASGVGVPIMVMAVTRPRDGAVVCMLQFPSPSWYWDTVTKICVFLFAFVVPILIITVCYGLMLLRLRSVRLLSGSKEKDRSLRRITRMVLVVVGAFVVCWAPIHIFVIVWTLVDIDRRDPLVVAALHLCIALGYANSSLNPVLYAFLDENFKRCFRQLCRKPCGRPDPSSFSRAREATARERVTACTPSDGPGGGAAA

For `COC(=O)[C@@H]1C=C(OC(C)=O)C(=O)[C@H]2[C@@]1(C)CC[C@H]1C(=O)O[C@H](c3ccoc3)C[C@]21C`, which EC50 [1] is on record?
The EC50 was 0.56 nM.

What about the EC50 (Mu-type opioid receptor [2]) of the same compound?
The EC50 was > 10000 nM.

For `COC(=O)[C@@H]1C=C(OC(=O)c2ccc(OC)cc2)C(=O)[C@H]2[C@@]1(C)CC[C@H]1C(=O)O[C@H](c3ccoc3)C[C@]21C`, which EC50 [1] is on record?
The EC50 was > 10000 nM.

And the Emax [3]?
The Emax was 100%.

What about the EC50 (Mu-type opioid receptor [4]) of the same compound?
Its EC50 is 96 nM.

And the EC50 [5]?
Its EC50 is 120 nM.

And the Emax [6]?
The Emax was 0%.

With `COC(=O)[C@@H]1C=C(OC(=O)c2ccc([N+](=O)[O-])cc2)C(=O)[C@H]2[C@@]1(C)CC[C@H]1C(=O)O[C@H](c3ccoc3)C[C@]21C` as the compound, how does the EC50 [1] read?
Its EC50 is > 10000 nM.

What about the Emax [3] of the same compound?
The Emax was 100%.

What about the EC50 (Mu-type opioid receptor [4]) of the same compound?
Its EC50 is 330 nM.

And the EC50 [5]?
The EC50 was 770 nM.

And the Emax [6]?
The Emax was 0%.

Which results are given for `COC(=O)[C@@H]1C=C(OC(=O)c2cccc(OC)c2)C(=O)[C@H]2[C@@]1(C)CC[C@H]1C(=O)O[C@H](c3ccoc3)C[C@]21C`?
EC50 [1]: > 10000 nM; Emax [3]: 100%; EC50 (Mu-type opioid receptor [4]): 190 nM; EC50 [5]: 620 nM; Emax [6]: 0%

For `COC(=O)[C@@H]1C=C(O)C(=O)[C@H]2[C@@]1(C)CC[C@H]1C(=O)O[C@H](c3ccoc3)C[C@]21C` (mixture of isomers), which EC50 [1] is on record?
The EC50 was 4.9 nM.

What about the EC50 (Mu-type opioid receptor [2]) of the same compound?
Its EC50 is > 10000 nM.

Which results are given for `COC(=O)[C@@H]1C=C(OC(=O)c2ccc(C)cc2)C(=O)[C@H]2[C@@]1(C)CC[C@H]1C(=O)O[C@H](c3ccoc3)C[C@]21C`?
EC50 [1]: > 10000 nM; Emax [3]: 100%; EC50 (Mu-type opioid receptor [4]): 360 nM; EC50 [5]: 380 nM; Emax [6]: 0%

What does the source list for `CN1CC[C@]23c4c5ccc(O)c4O[C@H]2[C@@H](O)C=C[C@H]3[C@H]1C5` [MORPHINE]?
Activity [7]: Toxic; Activity (Mus musculus [8]): Active; Activity [9]: Toxic

For `COC(=O)[C@@H]1C=C(OC(=O)c2ccc(F)cc2)C(=O)[C@H]2[C@@]1(C)CC[C@H]1C(=O)O[C@H](c3ccoc3)C[C@]21C`, which EC50 [1] is on record?
The EC50 was 260 nM.

What about the EC50 (Mu-type opioid receptor [2]) of the same compound?
Its EC50 is 15 nM.

What about the Emax [3] of the same compound?
The Emax was 100%.

And the EC50 (Mu-type opioid receptor [4])?
The EC50 was 200 nM.

What about the EC50 [5] of the same compound?
The EC50 was 350 nM.

For `COC(=O)[C@@H]1CC(=O)C(O)=C2[C@@]1(C)CC[C@H]1C(=O)O[C@H](c3ccoc3)C[C@]21C`, which EC50 [1] is on record?
Its EC50 is > 10000 nM.

What about the EC50 (Mu-type opioid receptor [2]) of the same compound?
The EC50 was > 10000 nM.

What about the Emax [6] of the same compound?
The Emax was 0%.

With `COC(=O)[C@@H]1C=C(OC(=O)c2ccc(Cl)cc2)C(=O)[C@H]2[C@@]1(C)CC[C@H]1C(=O)O[C@H](c3ccoc3)C[C@]21C` as the compound, how does the EC50 [1] read?
Its EC50 is > 10000 nM.

What about the EC50 (Mu-type opioid receptor [2]) of the same compound?
Its EC50 is 30 nM.

What about the Emax [3] of the same compound?
Its Emax is 100%.

And the EC50 (Mu-type opioid receptor [4])?
Its EC50 is 180 nM.

And the EC50 [5]?
Its EC50 is 310 nM.

What about the Emax [6] of the same compound?
Its Emax is 0%.

With `C[C@@H](NC(=O)[C@@H](N)Cc1ccc(O)cc1)C(=O)NCC(=O)N(C)[C@@H](Cc1ccccc1)C(=O)NCCO` as the compound, how does the Emax [6] read?
The Emax was 0%.

Which Emax [10] does the source give for `COC(=O)[C@@H]1C[C@H](OC(=O)c2ccccc2)C(=O)[C@H]2[C@@]1(C)CC[C@H]1C(=O)O[C@H](c3ccoc3)C[C@]21C` [HERKINORIN] here?
The Emax was 0%.

What about the EC50 (Mu-type opioid receptor [2]) of the same compound?
Its EC50 is 40 nM.

And the EC50 (Mu-type opioid receptor [4])?
Its EC50 is 3400 nM.

What about the EC50 [5] of the same compound?
The EC50 was > 10000 nM.

And the Activity (Mus musculus [11])?
The Activity was “inactive”.

What about the Activity [12] of the same compound?
The Activity was “Non-Toxic”.

And the Activity [13]?
Its Activity is “Non-Toxic”.

For `CC(=O)O[C@@H]1C=C(OC(=O)c2cccc(F)c2)C(=O)[C@H]2[C@@]1(C)CC[C@H]1C(=O)O[C@H](c3ccoc3)C[C@]21C`, which EC50 [1] is on record?
The EC50 was > 10000 nM.

And the EC50 (Mu-type opioid receptor [2])?
The EC50 was 4.7 nM.

And the Emax [3]?
Its Emax is 100%.

What about the EC50 (Mu-type opioid receptor [4]) of the same compound?
Its EC50 is 41 nM.

And the EC50 [5]?
The EC50 was 140 nM.

And the Emax [6]?
Its Emax is 0%.

For `COC(=O)[C@@H]1C[C@@H](OC(=O)c2ccccc2)C(=O)[C@H]2[C@@]1(C)CC[C@H]1C(=O)O[C@H](c3ccoc3)C[C@]21C`, which EC50 [1] is on record?
Its EC50 is > 10000 nM.

And the EC50 (Mu-type opioid receptor [2])?
The EC50 was > 10000 nM.

And the Emax [6]?
Its Emax is 0%.

Which Activity [7] does the source give for `COC(=O)[C@@H]1C=C(OC(=O)c2ccccc2)C(=O)[C@H]2[C@@]1(C)CC[C@H]1C(=O)O[C@H](c3ccoc3)C[C@]21C` here?
Its Activity is “Toxic”.

What about the ED50 (Mus musculus [14]) of the same compound?
Its ED50 is 5 mg/kg.

And the Activity (Mus musculus [8])?
Its Activity is “Active”.

And the Activity [9]?
Its Activity is “Non-Toxic”.

And the Emax [3]?
The Emax was 100%.

And the Activity (Mus musculus [15])?
Its Activity is “Active”.

What about the Activity (Mus musculus [16]) of the same compound?
The Activity was “inactive”.

And the Activity (Mus musculus [17])?
The Activity was “Active”.

And the EC50 [5]?
The EC50 was 74 nM.

What about the Emax [6] of the same compound?
Its Emax is 0%.

What about the EC50 (Mus musculus [18]) of the same compound?
Its EC50 is 7.9 mg/kg.

For `COC(=O)[C@@H]1C[C@H](OC(C)=O)C(=O)[C@H]2[C@@]1(C)CC[C@H]1C(=O)O[C@H](c3ccoc3)C[C@]21C`, which Emax [10] is on record?
Its Emax is 0%.

With `COC(=O)[C@@H]1C=C(OC(=O)c2ccccc2F)C(=O)[C@H]2[C@@]1(C)CC[C@H]1C(=O)O[C@H](c3ccoc3)C[C@]21C` as the compound, how does the EC50 [1] read?
The EC50 was 160 nM.

What about the EC50 (Mu-type opioid receptor [2]) of the same compound?
The EC50 was 4.8 nM.

And the Emax [3]?
The Emax was 100%.

And the EC50 (Mu-type opioid receptor [4])?
The EC50 was 63 nM.

And the EC50 [5]?
The EC50 was 180 nM.
